Measurements as given in ChEMBL document CHEMBL3351948, “Synthesis of gallinamide A analogues as potent falcipain inhibitors and antimalarials” (J Med Chem, 2014).
pIC50: −log10 of the molar value. The source made the active and inactive calls. No cut-off for these calls is given here. *1 amine or outer side, *2 acyl side, *3 side chain or, on linkers, in order; H or OH if unused. Where a SMILES comes first, the peptide text is derived from it. [ ]: non-standard residue; d: D form. The star is where a group is joined. Pentenoic(2E,4S-NH2) = C[C@@H](/C=C/C(=O)[*:2])N[*:1]; X1 = CC[C@H](C)[C@@H](C(=O)*)N(C)C; NHBn = c1ccc(CN*)cc1

Experiments:
Plasmodium falciparum [1] = assay: Antiplasmodial activity against chloroquine-sensitive Plasmodium falciparum 3D7 infected in human erythrocytes by [3H]-hypoxanthine incorporation assay; format: functional, organism-based
In short: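 IC50 against the chloroquine-sensitive 3D7 strain was measured by [3H]-hypoxanthine incorporation in cultured parasites. Values are means with standard error of the mean from three experiments.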

Plasmodium falciparum [2] = assay: Antiplasmodial activity against Plasmodium falciparum 3D7 trophozoite stage assessed as swollen food vacuole after 3 days by Giemsa staining-based assay; format: functional, organism-based
Falcipain 2 [3] = molecular target: T1, Falcipain 2 (Plasmodium falciparum, UniProt Q9N6S8); assay: Inhibition of Plasmodium falciparum FP2 using Z-Phe-Arg-AMC as substrate incubated for 30 mins prior to substrate addition measured after 30 mins by fluorescence assay
T1 sequence (Q9N6S8 whole entry): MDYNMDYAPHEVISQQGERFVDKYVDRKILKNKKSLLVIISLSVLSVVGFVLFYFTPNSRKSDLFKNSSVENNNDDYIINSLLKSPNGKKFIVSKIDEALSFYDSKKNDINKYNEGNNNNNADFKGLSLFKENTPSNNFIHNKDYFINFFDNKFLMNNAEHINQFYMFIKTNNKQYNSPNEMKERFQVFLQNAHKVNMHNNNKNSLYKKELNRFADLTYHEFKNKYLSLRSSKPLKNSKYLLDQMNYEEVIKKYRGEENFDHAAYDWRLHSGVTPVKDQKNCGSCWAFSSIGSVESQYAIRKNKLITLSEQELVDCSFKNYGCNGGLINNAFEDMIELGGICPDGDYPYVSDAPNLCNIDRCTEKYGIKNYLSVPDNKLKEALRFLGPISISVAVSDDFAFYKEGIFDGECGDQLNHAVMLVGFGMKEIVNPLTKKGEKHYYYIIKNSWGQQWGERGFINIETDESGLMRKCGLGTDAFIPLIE
In short: (§1)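 The assay read enzyme activity with a fluorescence-based kinetic method and reported IC50 in nM. Values are means with standard error of the mean from three experiments.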

[4] = Inhibition of Plasmodium falciparum FP3 using Z-Phe-Arg-AMC as substrate incubated for 30 mins prior to substrate addition measured after 30 mins by fluorescence assay; in short: as §1
[5] = Cytotoxicity against […] cells assessed as cell viability by AlamarBlue assay; format: cell-based; conditions: Homo sapiens
[6] = molecular target: Procathepsin L (Homo sapiens) (UniProt P07711); assay: Inhibition of human cathepsin L expressed in Pichia pastoris using N-Cbz-Phe-Arg-7-amino-4-methylcoumarin as substrate incubated for 90 mins prior to substrate addition measured after 30 mins by fluorescence assay
Plasmodium falciparum [7] = assay: Inhibition of Plasmodium falciparum AP-M18
Plasmodium falciparum [8] = assay: Inhibition of Plasmodium falciparum AP-M17
Plasmodium falciparum [9] = assay: Antiplasmodial activity against Plasmodium falciparum 3D7 trophozoite stage assessed as swollen food vacuole at <5 nM after 3 days by Giemsa staining-based assay; format: functional, organism-based
Plasmodium falciparum [10] = assay: Inhibition of Plasmodium falciparum AP-M1
Plasmodium falciparum [11] = assay: Antiplasmodial activity against multidrug-resistant Plasmodium falciparum Dd2 infected in human erythrocytes by [3H]-hypoxanthine incorporation assay; format: functional, organism-based
In short: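 Chloroquine-resistant P. falciparum Dd2 strain; IC50 reported with standard error of the mean from three experiments.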

Falcipain 2 [12] = molecular target: T1, Falcipain 2; assay: Inhibition of FP2 in Plasmodium falciparum trophozoite stage after 1 hr by SDS-PAGE analysis
Plasmodium falciparum [13] = assay: Antiplasmodial activity against Plasmodium falciparum 3D7; format: functional, organism-based
In short: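 Chloroquine-sensitive P. falciparum 3D7 cultures; growth inhibition read out as [3H]-hypoxanthine incorporation; IC50 reported with standard error of the mean from three experiments.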

Falcipain 2 [14] = molecular target: T1, Falcipain 2; assay: Inhibition of FP2' in Plasmodium falciparum trophozoite stage after 1 hr by SDS-PAGE analysis
[15] = Inhibition of FP3 in Plasmodium falciparum trophozoite stage after 1 hr by SDS-PAGE analysis
[16] = Inhibition of FP1 in Plasmodium falciparum trophozoite stage after 1 hr by SDS-PAGE analysis

Chain of Procathepsin L (Homo sapiens) (P07711 114-333 limits assumed): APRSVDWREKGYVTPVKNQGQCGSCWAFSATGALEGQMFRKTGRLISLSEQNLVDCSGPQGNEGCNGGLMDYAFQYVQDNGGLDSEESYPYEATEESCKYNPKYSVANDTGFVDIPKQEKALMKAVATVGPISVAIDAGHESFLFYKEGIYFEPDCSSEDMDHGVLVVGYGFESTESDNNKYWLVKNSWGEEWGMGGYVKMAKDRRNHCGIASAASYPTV

SMILES	pIC50 (Plasmodium falciparum [1])	Activity (Plasmodium falciparum [2])	pIC50 (Falcipain 2 [3])	pIC50 [4]	pIC50 [5]	inhibition [6]	INH (Plasmodium falciparum [7]) [µM]	INH (Plasmodium falciparum [8]) [µM]	Activity (Plasmodium falciparum [9])	INH (Plasmodium falciparum [10]) [µM]	pIC50 (Plasmodium falciparum [11])	pIC50 (Falcipain 2 [12])	pIC50 (Plasmodium falciparum [13])	pIC50 (Falcipain 2 [14])	pIC50 [15]	pIC50 [16]
CC[C@H](C)[C@@H](C(=O)N[C@@H](CC(C)C)C(=O)N[C@@H](CC(C)C)C(=O)N[C@H](C(=O)N[C@@H](C)/C=C/C(=O)N[C@@H](C)C(=O)NCc1ccccc1)C(C)C)N(C)C (X1-LLV[Pentenoic(2E,4S-NH2)]A-NHBn)	< 4.30	Active	< 4.30	< 4.30	–	–	–	–	–	–	–	–	–	–	–	–
CC(C)C[C@H](NC(=O)[C@H](CC(C)C)NC(=O)[C@H](C(C)C)N(C)C)C(=O)N[C@@H](C)/C=C/C(=O)N[C@@H](C)C(=O)Nc1nccs1	5.96	Active	5.60	4.47	–	–	–	–	–	–	–	–	–	–	–	–
COC1=CC(=O)N(C(=O)CC[C@H](C)NC(=O)[C@H](CC(C)C)NC(=O)[C@H](CC(C)C)NC(=O)[C@H](C(C)C)N(C)C)[C@H]1C	5.36	inactive	5.43	< 4.30	–	–	–	–	–	–	–	–	–	–	–	–
CC[C@H](C)[C@@H](C(=O)N[C@@H](CC(C)C)C(=O)N[C@@H](CC(C)C)C(=O)N[C@H](C(=O)N[C@@H](C)/C=C/C(=O)N[C@@H](C)C(=O)N1C[C@@H](O)C[C@H]1C(=O)OC)C(C)C)N(C)C	< 4.30	Active	< 4.30	< 4.30	–	–	–	–	–	–	–	–	–	–	–	–
CO[C@H]1CC(=O)N(C(=O)CC[C@H](C)NC(=O)[C@H](CC(C)C)NC(=O)[C@H](CC(C)C)NC(=O)[C@H](C(C)C)N(C)C)[C@H]1C	< 4.30	inactive	< 4.30	< 4.30	–	–	–	–	–	–	–	–	–	–	–	–
COC1=CC(=O)N(C(=O)/C=C/[C@H](C)NC(=O)[C@H](CC(C)C)NC(=O)[C@H](CC(C)C)NC(=O)[C@H](C(C)C)N(C)C)[C@H]1Cc1ccc(O)cc1	7.70	–	8.28	7.09	4.72	Active	> 10	> 10	Active	> 10	7.17	–	–	–	–	–
CO[C@H]1CC(=O)N(C(=O)/C=C/[C@H](C)NC(=O)[C@H](CC(C)C)NC(=O)[C@H](CC(C)C)NC(=O)[C@H](C(C)C)N(C)C)[C@H]1C	6.68	Active	8.55	6.79	–	–	–	–	–	–	–	–	–	–	–	–
CC[C@H](C)[C@@H](C(=O)O[C@@H](CC(C)C)C(=O)N[C@@H](CC(C)C)C(=O)N[C@@H](C)/C=C/C(=O)N1C(=O)C=C(OC)[C@@H]1C)N(C)C [GALLINAMIDE A]	–	–	–	–	–	–	–	–	–	–	–	8.07	7.30	8.07	7.66	6.85
COC1=CC(=O)N(C(=O)/C=C/[C@H](C)NC(=O)[C@H](CC(C)C)NC(=O)[C@H](CC(C)C)NC(=O)[C@H](C(C)C)N(C)C)[C@H]1C	7.05	Active	8.17	6.53	4.85	Active	> 10	> 10	–	> 10	6.52	–	–	–	–	–
COC1=CC(=O)N(C(=O)/C=C/[C@H](C)NC(=O)[C@H](CC(C)C)NC(=O)[C@H](CC(C)C)NC(=O)[C@H](C(C)C)N(C)C)[C@H]1C(C)C	7.78	–	8.02	6.88	5.02	Active	> 10	> 10	Active	> 10	6.78	–	–	–	–	–
CC[C@H](C)[C@@H](C(=O)N[C@@H](CC(C)C)C(=O)N[C@@H](CC(C)C)C(=O)N[C@@H](C)/C=C/C(=O)N[C@@H](C)C(=O)N1C[C@@H](O)C[C@H]1C(=O)OC)N(C)C	5.72	Active	5.11	< 4.30	–	–	–	–	–	–	–	–	–	–	–	–
CC(C)C[C@H](NC(=O)[C@H](CC(C)C)NC(=O)[C@H](C(C)C)N(C)C)C(=O)N[C@@H](C)/C=C/C(=O)N1CC(OCc2ccccc2)=CC1=O	7.02	–	8.02	6.71	–	–	–	–	Active	–	–	–	–	–	–	–
CC(C)C[C@H](NC(=O)[C@H](CC(C)C)NC(=O)[C@@H]1CCCN1C)C(=O)N[C@@H](C)/C=C/C(=O)N[C@@H](C)C(=O)NCc1ccccc1	5.18	Active	5.22	4.34	–	–	–	–	–	–	–	–	–	–	–	–
CC[C@H](C)[C@@H](C(=O)N[C@@H](CC(C)C)C(=O)N[C@@H](CC(C)C)C(=O)N[C@@H](C)/C=C/C(=O)N[C@@H](C)C(=O)NCc1ccccc1)N(C)C	6.27	Active	4.98	< 4.60	< 4.30	Active	> 10	> 10	–	> 10	6.38	–	–	–	–	–
COC1=CC(=O)N(C(=O)/C=C/[C@H](C)NC(=O)[C@H](CC(C)C)NC(=O)[C@H](CC(C)C)NC(=O)[C@H](C(C)C)N(C)C)C1	7.24	–	7.61	6.65	4.79	Active	> 10	> 10	Active	> 10	6.38	–	–	–	–	–
CC(C)C[C@H](NC(=O)[C@H](CC(C)C)NC(=O)[C@H](C(C)C)N(C)C)C(=O)N[C@@H](C)/C=C/C(=O)N1C(=O)C=C(OCc2ccccc2)[C@@H]1C(C)C	7.21	–	8.16	6.74	–	–	–	–	Active	–	–	–	–	–	–	–
CC(C)C[C@H](NC(=O)[C@H](CC(C)C)NC(=O)[C@H](C(C)C)N(C)C)C(=O)N[C@@H](C)/C=C/C(=O)N[C@@H](C)C(=O)NCc1ccccc1	6.49	Active	4.94	< 4.60	< 4.30	Active	> 10	> 10	–	> 10	6.42	–	–	–	–	–
CC(C)C[C@H](NC(=O)[C@H](CC(C)C)NC(=O)[C@@H](C(C)C)N(C)C)C(=O)N[C@@H](C)/C=C/C(=O)N[C@@H](C)C(=O)NCc1ccccc1	5.27	Active	5.47	< 4.60	< 4.30	Active	> 10	> 10	–	> 10	6.77	–	–	–	–	–
COC1=CC(=O)N(C(=O)/C=C/[C@H](C)NC(=O)[C@H](CC(C)C)NC(=O)[C@H](CC(C)C)NC(=O)[C@H](C(C)C)N(C)C)[C@H]1Cc1c[nH]c2ccccc12	8.01	–	7.92	7.18	5.07	Active	> 10	> 10	Active	> 10	7.54	–	–	–	–	–
